Screening data from PubChem.
This is a sample that favours compounds with a hit; in the whole collection about 3.3% have one here.
ABCB6 inh 2 – human ABCB6 transporter inhibition. Q9NP58. K562-ABCB6 porphyrin accumulation, flow cytometry, 1 h; hits give low values. fluorescence ratio to DMSO, % at 10 µM. 360,000 compounds, 0.19% hits;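 active means fluorescence ratio to DMSO below 75%, the collection mean minus 3 SD; inconclusive means too few cells collected in the well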;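 further: signal is porphyrin accumulated inside mitochondria; 100% equals median channel fluorescence of DMSO control wells; lower ratio means ABCB6 inhibition with less porphyrin fluorescence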
Target sequence (Q9NP58 whole entry, looked up): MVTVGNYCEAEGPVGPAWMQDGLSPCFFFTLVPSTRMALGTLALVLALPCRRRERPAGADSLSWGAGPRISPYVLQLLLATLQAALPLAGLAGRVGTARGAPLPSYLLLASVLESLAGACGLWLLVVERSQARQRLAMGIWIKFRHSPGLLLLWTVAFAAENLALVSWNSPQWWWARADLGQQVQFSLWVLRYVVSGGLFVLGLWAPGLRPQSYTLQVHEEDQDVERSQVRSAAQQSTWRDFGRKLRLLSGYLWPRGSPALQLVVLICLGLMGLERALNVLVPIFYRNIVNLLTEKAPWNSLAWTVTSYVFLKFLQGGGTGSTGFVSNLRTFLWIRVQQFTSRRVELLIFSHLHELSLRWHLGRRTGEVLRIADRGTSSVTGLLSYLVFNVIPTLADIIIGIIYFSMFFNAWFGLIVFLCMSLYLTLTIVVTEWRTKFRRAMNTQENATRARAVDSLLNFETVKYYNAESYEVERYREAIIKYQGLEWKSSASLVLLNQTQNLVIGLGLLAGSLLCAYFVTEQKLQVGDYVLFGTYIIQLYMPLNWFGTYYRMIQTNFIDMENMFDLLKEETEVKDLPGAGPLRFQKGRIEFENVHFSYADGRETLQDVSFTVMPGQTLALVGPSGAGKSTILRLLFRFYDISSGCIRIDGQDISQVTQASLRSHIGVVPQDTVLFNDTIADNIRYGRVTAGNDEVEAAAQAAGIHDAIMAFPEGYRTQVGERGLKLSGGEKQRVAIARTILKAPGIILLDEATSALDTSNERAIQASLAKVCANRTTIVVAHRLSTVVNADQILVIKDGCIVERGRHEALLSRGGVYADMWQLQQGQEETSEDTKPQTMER
Exocytosis inh – blocks lytic granule exocytosis; TALL-104 LAMP-1 surface exposure, flow cytometry; cells stimulated with thapsigargin and PMA; inhibition, % at 10 µM; 360,000 compounds, 0.66% hits;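 active means inhibition above about 55%, limit read from the data; inconclusive means no clear call, values can overlap the other calls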
Myeloid diff MLP – myeloid differentiation induction; ER-HoxA9 myeloid progenitors, lysozyme-GFP differentiation, flow cytometry; calls only at 10 µM; 360,000 compounds, 1% hits; AID 624256;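 active means normalized GFP-positive differentiation at or above the plate's own cutoff, the solvent-only control mean plus 3 SD; inconclusive means no clear call, values can overlap the other calls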;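 further: cells exposed to compound for four days before flow analysis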
ATG4B inhibitor – blocks human ATG4B protease cleavage of LC3 substrate | Q9Y4P1 | ATG4B cleavage of LC3-PLA2, NBD-HPC fluorescence, 1 h | inhibition, % at 8.33 µM | 340,000 compounds, 0.51% hits | AID 504462; in the data active means inhibition above about 40%
NRP1-CendR mod – alters CendR peptide binding to human NRP-1. inhibition, % at 25 µM. FAM-RPARPAR peptide binding to NRP-1, fluorescence polarization. O14786. 360,000 compounds, 0.85% hits;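 active means inhibition or corrected inhibition above about 18%, plus a signal ratio from 0.5 to 1.5, limit read from the data, passing the limit was not always enough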
Arr AP2 block – human beta-arrestin and AP2 interaction inhibition | inhibition, % at 10 µM | FITC-arrestin peptide / GST-AP2 beads, flow cytometry; AP2 beta2 appendage carries R879A mutation | 340,000 compounds, 0.31% hits;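 active means inhibition above a set limit, near 3 SD of compounds lacking own fluorescence, cut at about 54% in these data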;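 further: plate controls were DMSO wells for no effect and 5 µM unlabelled arrestin peptide for full effect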
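System: GST-AP2 R879A bound to glutathione beads, E. coli-expressed. Also added: 50 nM FITC-arrestin peptide. Schedule: compound with beads 12 min RT, then probe 1 h RT. Signal: bead flow cytometry, FITC channel. Read-out basis: percent response.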
Numbers without * were called inactive; i = inactive; ? = inconclusive; / = not tested or not shown; + = active, no number.

SMILES | ABCB6 inh 2 | Exocytosis inh | Myeloid diff MLP | ATG4B inhibitor | NRP1-CendR mod | Arr AP2 block
CC1CC(C)CN(C(=O)CCC(=O)Nc2nnc(C3CCCCC3)s2)C1 (centres undefined) | 87 | -13 | i | 6 | -4 | 25
Cc1ccc(S(=O)(=O)N2CCN(C(=O)C(C)Cn3nc(C)c(C)c3C)CC2)cc1 (centres undefined) | 97 | -1 | i | 5 | 1 | -22
COc1ccc(Nc2nc(N3CCN(S(C)(=O)=O)CC3)nc3ccccc23)c(OC)c1 | 100 | 15 | i | -1 | -1 | 11
Cc1cc(C)n(-c2ccc(F)cc2)c(=O)c1C#N | 99 | 0 | i | -10 | 10 | -7
COc1ccc(NC(=O)CN(Cc2ccco2)Cc2ccco2)cc1S(=O)(=O)N1CCCCC1 | 95 | 1 | i | -50 | -7 | 0
COC(=O)CCCC1=CC2=CC(=O)C(C)(OC(=O)c3cccs3)C(=O)C2=CN1CCCOC(C)C (centres undefined) | 96 | 3 | i | -10 | 28* | 13
O=C(c1ccc(Cl)c(S(=O)(=O)N2CCCC2)c1)N1CCN(c2ccccc2)CC1 | 86 | 4 | i | -7 | 37* | 7
CCN(CC)c1ccc(-c2sc(Nc3ccccc3)n[n+]2-c2ccc(F)cc2)cc1 | 801 | 7 | + | 21 | 137 | 2
COc1cccc(C(=O)Nc2c[nH]c(=O)[nH]c2=O)c1 | 101 | -3 | i | -1 | 6 | -10
Cc1ccccc1N1CCN(C2CCCN(C(=O)CCN3CCCCO3)C2)CC1 (centres undefined) | 92 | 0 | i | 3 | 26* | 10
Cc1nc(SCC(=O)N2CCOCC2)c2c(=O)n(C)c(=O)n(CC(C)C)c2n1 | 98 | 0 | i | -11 | 24* | -1
COc1cc(C(=O)NCC(=O)NNC(=O)CN(C)S(=O)(=O)c2ccc(Cl)cc2)cc(OC)c1OC | 97 | 6 | i | 10 | 27* | -1
Cc1nc(-c2ccccn2)nc(N(C)c2ccccc2)c1Cl | 96 | -5 | i | 0 | 13 | 5
COc1cc(N=Nc2ccc(Br)cc2)cc(C=O)c1O | 104 | 105* | i | / | -16 | /
O=c1cc(-c2ccccc2[N+](=O)[O-])oc2ccccc12 | 98 | -5 | + | -3 | 11 | 16
O=C(CNC(c1ccccc1)c1ccccc1)Nc1ccccc1Br | 102 | 18 | i | 1 | 10 | 2
Cc1cc(C(=O)NC(C)C2CCCO2)cs1 (centres undefined) | 102 | 0 | i | -5 | 44* | 7
O=[N+]([O-])c1ccc(C2=NN(c3ccccc3)C(c3ccco3)C2)cc1 (centres undefined) | i | 1 | + | 5 | -165 | -49
CCN(CC)Cc1cc(Nc2c3ccccc3nc3c4ccccc4n(C)c23)cc(CN(CC)CC)c1O | 87 | 100* | ? | 3 | -1 | 44
O=c1cc(-c2ccccc2F)oc2ccccc12 | 93 | -2 | i | -6 | -1 | -6
CC1CCCC(C)N1C(=O)C1CCCCC1 (centres undefined) | 97 | 3 | i | -1 | -1 | 3
COc1ccc(CCC(=O)Nc2cccc(S(=O)(=O)N3CCCCCC3)c2)cc1OC | 94 | 17 | i | -5 | -1 | -1
CC(NC(=O)[C@H](C)NC(=O)N1CCn2c1nc1ccccc12)c1ccccc1 (some centres undefined) | 101 | 7 | i | -4 | 24* | -4
Cc1ccc(-n2nnnc2CNC(=O)c2ccc(Br)o2)cc1C | 93 | -1 | i | 10 | 7 | -11
COc1ccc(CC(=O)NC(=S)Nc2cccc(C)c2)cc1 | 139 | 7 | + | 6 | 5 | -6
SMILES | ABCB6 inh 2 | Exocytosis inh | Myeloid diff MLP | ATG4B inhibitor | NRP1-CendR mod | Arr AP2 block
CN1C(=O)C2(N=c3ccccc3=N2)c2ccccc21 | 102 | -3 | i | -7 | 4 | -35
CCn1c(Cc2ccccc2)nnc1SCC(=O)N1CCCC1=O | 96 | 4 | i | 2 | -1 | -16
Cc1ccc(CNC(=O)CS(=O)(=O)CC(=O)O)cc1 | 86 | 5 | i | -13 | 21* | -4
Cc1c(C(=O)NCc2ccc(C(C)C)cc2)sc(=O)n1Cc1ccc(S(=O)(=O)N(C)C)cc1 | 97 | -4 | + | / | -25 | /
COCCSc1nnc(NS(=O)(=O)c2ccc(F)cc2)s1 | 101 | -2 | i | -1 | -7 | 5
Cc1cc(C)c(S(=O)(=O)NC2CCN(Cc3ccccc3)CC2)c(C)c1 | 97 | 1 | i | -12 | 2 | 5
CC[C@@H](C)CN1C(=O)N[C@@H](CCc2ccccc2)C(C(C)=O)=C1C | 98 | -14 | i | -13 | 28* | 0
Cc1cccc(NC(=O)CN2CCN(C(=O)c3cc(C4CC4)nn3-c3ccccc3)CC2)c1C | 90 | 0 | + | / | -4 | /
CC(=O)/C=C\c1ccccc1OC(=O)c1cc2ccccc2oc1=O | 103 | 16 | i | -3 | -1 | -15
CCc1ccc(CN(C)C(=O)c2ccc3c(c2)OCCO3)cc1 | 234 | 2 | + | 0 | 3 | 8
CC(C)C(Nc1ccc(S(=O)(=O)N2CCOCC2)cc1[N+](=O)[O-])C(=O)O (centres undefined) | 101 | -5 | i | 8 | 28* | 17
CC(=O)Nc1ccc(C(=O)NN2C(=O)NC3(CCCCC3)C2=O)cc1 | 95 | -2 | i | -3 | -2 | 40
COc1cc(/C=C(\C#N)C(=O)c2ccc(O)c(O)c2)cc(I)c1O | 106 | 4 | + | 4 | 142 | 4
Cc1ccc(N(C)S(=O)(=O)c2ccc3c(c2)CC(C)N3C(=O)C2CC2)cc1 (centres undefined) | 99 | 0 | + | 5 | -1 | 23
Cc1cc(NC(=O)COC(=O)c2ccc(NS(=O)(=O)c3ccc(C)c(C)c3)cc2)no1 | 107 | 1 | i | -14 | 3 | 6
Cc1ccc(NC(=O)COC(=O)c2ccccc2-c2nc3ccccc3s2)c(C)c1 | 99 | 9 | i | 14 | -2 | 5
CC(C)(C)C1N=C(c2ccc3ccccc3c2)OC1=O (centres undefined) | 100 | 64* | i | -2 | 0 | 19
CCCCN(C)C(=O)c1cc2c(s1)-c1ccccc1S(=O)(=O)C2 | 90 | 2 | i | -11 | 6 | 38
Cn1c(=O)[nH]c(=O)c2c1nc(N1CCOCC1)n2CCCSc1ncccn1 | 103 | 2 | i | 3 | 22* | 3
Nc1c(C(=O)c2ccc(Cl)cc2)sc2nsc(SCCN3CCOCC3)c12 | 195 | 53 | + | -1 | -149 | 3
Cc1ccc(NC(=O)COc2ncnc3c(Cl)cc(Cl)cc23)cc1[N+](=O)[O-] | 99 | -7 | i | -2 | 25* | -1
CCOc1ccc(C(=O)COC(=O)c2nn(CC)c(=O)c3ccccc23)cc1 | 96 | 1 | i | -35 | 19* | -37
